Laboratory results from ChEMBL document CHEMBL3751743, “Synthesis and anti-cancer screening of novel heterocyclic-(2H)-1,2,3-triazoles as potential anti-cancer agents” (Medchemcomm, 2015).

What was measured:
Assay type in all cases: functional
KM12 = test: Cytotoxicity against human KM12 cells after 48 hrs by SRB assay; details: KM12, 48 h
In short: (§1)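 NCI-60 five-dose screen: compounds dissolved in DMSO/H2O, tested at five 10-fold dilutions (10^-4 to 10^-8 M) for 48 h. Growth measured by sulforhodamine B optical density at time zero and after 48 h drug or vehicle exposure. Percentage growth calculated relative to control. GI50 is the molar concentration giving 50% reduction in net cell growth versus day-0 cell numbers.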

[1] = Cytotoxicity against human SKOV3 cells after 48 hrs by SRB assay; details: SK-OV-3, 48 h; in short: as §1
[2] = Cytotoxicity against human Caki1 cells after 48 hrs by SRB assay; details: CAKI-1, 48 h; in short: as §1
Malme-3M = test: Cytotoxicity against human MALME-3M cells after 48 hrs by SRB assay
In short: (§2)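 NCI-60 five-dose screen: compounds in DMSO/H2O tested at 10^-4 to 10^-8 M (10-fold steps) for 48 h. Cell mass read by sulforhodamine B optical density at time zero and after exposure to compound or vehicle. GI50 is the concentration giving 50% reduction in net cell growth relative to day-0 cell numbers.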

SK-MEL-28 = test: Cytotoxicity against human SK-MEL-28 cells after 48 hrs by SRB assay; details: SK-MEL-28, 48 h; in short: as §1
NCI-H226 = test: Cytotoxicity against human NCI-H226 cells after 48 hrs by SRB assay; details: NCI-H226, 48 h; in short: as §1
[3] = Cytotoxicity against human LOXIMVI cells after 48 hrs by SRB assay; details: LOX IMVI; in short: as §1
[4] = Cytotoxicity against human UACC257 cells after 48 hrs by SRB assay; details: UACC-257, 48 h
In short: (§3)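 NCI-60 five-dose screen. Compounds dissolved in DMSO/H2O and tested at five 10-fold dilutions (10^-4 to 10^-8 M) for 48 h. Growth read by sulforhodamine B optical density at time zero and after 48 h of exposure to compound or vehicle. Percent growth calculated against control. GI50 is the molar concentration giving 50% reduction in net cell growth relative to cell number on day 0.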

HT-29 = test: Cytotoxicity against human HT-29 cells after 48 hrs by SRB assay; details: HT-29, 48 h; in short: as §1
[5] = Cytotoxicity against human DU145 cells after 48 hrs by SRB assay; details: DU-145, 48 h; in short: as §1
CCRF-CEM = test: Cytotoxicity against human CCRF-CEM cells after 48 hrs by SRB assay; in short: as §1
A549 = test: Cytotoxicity against human A549 cells after 48 hrs by SRB assay; details: A549, 48 h; in short: as §1
[6] = Cytotoxicity against human TK10 cells after 48 hrs by SRB assay; details: TK-10, 48 h; in short: as §3
[7] = Cytotoxicity against human OVCAR5 cells after 48 hrs by SRB assay; details: OVCAR-5, 48 h; in short: as §1
A498 = test: Cytotoxicity against human A498 cells after 48 hrs by SRB assay; details: A498, 48 h; in short: as §1
EKVX = test: Cytotoxicity against human EKVX cells after 48 hrs by SRB assay; in short: as §2
NCI-H522 = test: Cytotoxicity against human NCI-H522 cells after 48 hrs by SRB assay; details: NCI-H522, 48 h; in short: as §1
MCF7 = test: Cytotoxicity against human MCF7 cells after 48 hrs by SRB assay; details: MCF7, 48 h; in short: as §1
[8] = Cytotoxicity against human RXF393 cells after 48 hrs by SRB assay; details: RXF 393, 48 h; in short: as §1
[9] = Cytotoxicity against human IGROV1 cells after 48 hrs by SRB assay; details: IGROV-1, 48 h; in short: as §2
[10] = Cytotoxicity against human PC3 cells after 48 hrs by SRB assay; details: PC-3, 48 h; in short: as §1
NCI-H23 = test: Cytotoxicity against human NCI-H23 cells after 48 hrs by SRB assay; details: NCI-H23, 48 h; in short: as §1
MDA-MB-435 = test: Cytotoxicity against human MDA-MB-435 cells after 48 hrs by SRB assay; details: MDA-MB-435, 48 h; in short: as §1
ACHN = test: Cytotoxicity against human ACHN cells after 48 hrs by SRB assay; in short: as §1
[11] = Cytotoxicity against human RPMI8226 cells after 48 hrs by SRB assay; details: RPMI-8226, 48 h; in short: as §1
[12] = Cytotoxicity against human HCC2998 cells after 48 hrs by SRB assay; details: HCC 2998, 48 h; in short: as §1
[13] = Cytotoxicity against human OVCAR3 cells after 48 hrs by SRB assay; details: OVCAR-3, 48 h; in short: as §1
MDA-MB-231 = test: Cytotoxicity against human MDA-MB-231 cells after 48 hrs by SRB assay; details: MDA-MB-231, 48 h; in short: as §1
SK-MEL-5 = test: Cytotoxicity against human SK-MEL-5 cells after 48 hrs by SRB assay; details: SK-MEL-5, 48 h; in short: as §1
[14] = Cytotoxicity against human SF268 cells after 48 hrs by SRB assay; details: SF-268, 48 h; in short: as §1
[15] = Cytotoxicity against human NCI-ADR-RES cells after 48 hrs by SRB assay; in short: as §1
[16] = Cytotoxicity against human HCT15 cells after 48 hrs by SRB assay; details: HCT-15, 48 h; in short: as §1
[17] = Cytotoxicity against human HOP62 cells after 48 hrs by SRB assay; details: HOP-62, 48 h; in short: as §2
U-251 = test: Cytotoxicity against human U251 cells after 48 hrs by SRB assay; details: U-251, 48 h; in short: as §3
SK-MEL-2 = test: Cytotoxicity against human SK-MEL-2 cells after 48 hrs by SRB assay; details: SK-MEL-2, 48 h; in short: as §1
[18] = Cytotoxicity against human SNB19 cells after 48 hrs by SRB assay; details: SNB-19, 48 h; in short: as §1
MDA-MB-468 = test: Cytotoxicity against human MDA-MB-468 cells after 48 hrs by SRB assay; details: MDA-MB-468, 48 h; in short: as §1
786-0 = test: Cytotoxicity against human 786-0 cells after 48 hrs by SRB assay; details: 786-0, 48 h; in short: as §1
[19] = Cytotoxicity against human SW620 cells after 48 hrs by SRB assay; details: SW-620, 48 h; in short: as §1
[20] = Cytotoxicity against human OVCAR4 cells after 48 hrs by SRB assay; details: OVCAR-4, 48 h; in short: as §1
[21] = Cytotoxicity against human BT549 cells after 48 hrs by SRB assay; details: BT-549, 48 h; in short: as §1
NCI-H460 = test: Cytotoxicity against human NCI-H460 cells after 48 hrs by SRB assay; details: NCI-H460, 48 h; in short: as §1
K562 = test: Cytotoxicity against human K562 cells after 48 hrs by SRB assay; details: K562, 48 h; in short: as §1
T47D = test: Cytotoxicity against human T47D cells after 48 hrs by SRB assay; in short: as §3
[22] = Cytotoxicity against human UACC62 cells after 48 hrs by SRB assay; details: UACC-62, 48 h; in short: as §3
M14 = test: Cytotoxicity against human M14 cells after 48 hrs by SRB assay; details: M14, 48 h; in short: as §1
[23] = Cytotoxicity against human SF539 cells after 48 hrs by SRB assay; details: SF-539, 48 h; in short: as §1
[24] = Cytotoxicity against human UO31 cells after 48 hrs by SRB assay; details: UO-31, 48 h; in short: as §3
[25] = Cytotoxicity against human HCT116 cells after 48 hrs by SRB assay; details: HCT-116, 48 h; in short: as §1
[26] = Cytotoxicity against human Hs 578T cells after 48 hrs by SRB assay; in short: as §1
[27] = Cytotoxicity against human HL-60(TB) cells after 48 hrs by SRB assay; details: HL-60, 48 h; in short: as §1
[28] = Cytotoxicity against human HOP92 cells after 48 hrs by SRB assay; details: HOP-92, 48 h; in short: as §1
[29] = Cytotoxicity against human OVCAR8 cells after 48 hrs by SRB assay; details: OVCAR-8, 48 h; in short: as §1
SN12C = test: Cytotoxicity against human SN12C cells after 48 hrs by SRB assay; in short: as §1
[30] = Cytotoxicity against human SF295 cells after 48 hrs by SRB assay; details: SF-295, 48 h; in short: as §1
[31] = Cytotoxicity against human MOLT4 cells after 48 hrs by SRB assay; details: MOLT-4, 48 h; in short: as §1
[32] = Cytotoxicity against human COLO205 cells after 48 hrs by SRB assay; details: COLO 205, 48 h; in short: as §1

## COc1ccc(-c2n[nH]nc2-c2csc3ccccc23)cc1OC
KM12
  GI50: 2280 nM
[1]
  GI50: 2370 nM
[2]
  GI50: 3690 nM
Malme-3M
  GI50: 13300 nM
SK-MEL-28
  GI50: 4630 nM
NCI-H226
  GI50: 13200 nM
[3]
  GI50: 3040 nM
[4]
  GI50: 10900 nM
HT-29
  GI50: 2780 nM
[5]
  GI50: 3770 nM
CCRF-CEM
  GI50: 3290 nM
A549
  GI50: 4520 nM
[6]
  GI50: 2980 nM
[7]
  GI50: 7910 nM
A498
  GI50: 2960 nM
EKVX
  GI50: 3420 nM
NCI-H522
  GI50: 601 nM
MCF7
  GI50: 1450 nM
[8]
  GI50: 2110 nM
[9]
  GI50: 4210 nM
[10]
  GI50: 3080 nM
NCI-H23
  GI50: 3940 nM
MDA-MB-435
  GI50: 337 nM
ACHN
  GI50: 3940 nM
[11]
  GI50: 3640 nM
[12]
  GI50: 4210 nM
[13]
  GI50: 1940 nM
MDA-MB-231
  GI50: 3210 nM
SK-MEL-5
  GI50: 2830 nM
[14]
  GI50: 3690 nM
[15]
  GI50: 2390 nM
[16]
  GI50: 1670 nM
[17]
  GI50: 2180 nM
U-251
  GI50: 2190 nM
SK-MEL-2
  GI50: 1440 nM
[18]
  GI50: 4670 nM
MDA-MB-468
  GI50: 630 nM
786-0
  GI50: 3260 nM
[19]
  GI50: 3090 nM
[20]
  GI50: 6330 nM
[21]
  GI50: 2170 nM
NCI-H460
  GI50: 3560 nM
K562
  GI50: 516 nM
T47D
  GI50: 2830 nM
[22]
  GI50: 2770 nM
M14
  GI50: 1950 nM
[23]
  GI50: 1840 nM
[24]
  GI50: 2780 nM
[25]
  GI50: 2840 nM
[26]
  GI50: 2250 nM
[27]
  GI50: 1700 nM
[28]
  GI50: 921 nM
[29]
  GI50: 4240 nM
SN12C
  GI50: 8800 nM
[30]
  GI50: 2330 nM
[31]
  GI50: 3050 nM
[32]
  GI50: 2820 nM
